Source: ChEMBL document CHEMBL4049390, “Combination of amino acid/dipeptide with ligustrazine-betulinic acid as antitumor agents” (Eur J Med Chem, 2017)

Columns and labels:
[1] = tested on: HepG2; assay: Antiproliferative activity against human HepG2 cells after 72 hrs by MTT assay; type: functional, cell-based; details: HepG2, 72 h
In short: (§1)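 MTT assay. Log-phase cells were seeded at 3×10^3 cells/well and left overnight, then exposed to serial dilutions of compound (DMSO solutions) for 72 h in RPMI 1640 with 10% heat-inactivated FBS at 37 °C, 5% CO2. MTT (5 mg/mL, 20 µL) was added for 4 h at 37 °C and the formazan dissolved in DMSO. A490 was read. % inhibition = (1 − sample OD/control OD)×100; IC50 is the 50% growth-inhibition concentration. Triplicates, n = 3 independent experiments.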

[2] = tested on: HT-29; assay: Antiproliferative activity against human HT-29 cells after 72 hrs by MTT assay; type: functional, cell-based; details: HT-29, 72 h; in short: as §1
[3] = tested on: HeLa; assay: Antiproliferative activity against human HeLa cells after 72 hrs by MTT assay; type: functional, cell-based; in short: as §1
[4] = tested on: BGC-823; assay: Antiproliferative activity against human BGC823 cells after 72 hrs by MTT assay; type: functional, cell-based; details: BGC-823, 72 h; in short: as §1
[5] = tested on: A549; assay: Antiproliferative activity against human A549 cells after 72 hrs by MTT assay; type: functional, cell-based; details: A549, 72 h; in short: as §1
[6] = tested on: MDCK; assay: Antiproliferative activity against MDCK cells after 72 hrs by MTT assay; type: cell-based; details: Canis lupus familiaris; in short: as §1

Structure (SMILES) | IC50 [1] [µM] | IC50 [2] [µM] | IC50 [3] [µM] | IC50 [4] [µM] | IC50 [5] [µM] | IC50 [6] [µM]
C=C(C)[C@@H]1CC[C@]2(C(=O)OCc3nc(C)c(C)nc3C)CC[C@]3(C)[C@H](CC[C@@H]4[C@@]5(C)CC[C@H](OC(=O)[C@@H]6CCC(=O)N6)C(C)(C)[C@@H]5CC[C@]43C)[C@@H]12 | 5.86 | 3.78 | 6.59 | 4.7 | 4.11 | 9.24
C=C(C)[C@@H]1CC[C@]2(C(=O)OCc3nc(C)c(C)nc3C)CC[C@]3(C)[C@H](CC[C@@H]4[C@@]5(C)CC[C@H](OC(=O)CNC(=O)CN)C(C)(C)[C@@H]5CC[C@]43C)[C@@H]12 | 4 | 3.19 | 2.4 | 2.88 | 1.95 | 7.45
C=C(C)[C@@H]1CC[C@]2(C(=O)OCc3nc(C)c(C)nc3C)CC[C@]3(C)[C@H](CC[C@@H]4[C@@]5(C)CC[C@H](OC(=O)[C@H](C)NC(=O)[C@H](C)N)C(C)(C)[C@@H]5CC[C@]43C)[C@@H]12 | 1.93 | 4.18 | 4.49 | 2.51 | 2.54 | 10.2
C=C(C)[C@@H]1CC[C@]2(C(=O)OCc3nc(C)c(C)nc3C)CC[C@]3(C)[C@H](CC[C@@H]4[C@@]5(C)CC[C@H](OC(=O)[C@@H](N)CO)C(C)(C)[C@@H]5CC[C@]43C)[C@@H]12 | 4.03 | 4.35 | 2.74 | 6.21 | 4.39 | 8.56
C=C(C)[C@@H]1CC[C@]2(C(=O)OCc3nc(C)c(C)nc3C)CC[C@]3(C)[C@H](CC[C@@H]4[C@@]5(C)CC[C@H](OC(=O)CN(C)C(=O)CNC)C(C)(C)[C@@H]5CC[C@]43C)[C@@H]12 | 3.94 | 8.32 | 5.08 | 4.1 | 4.83 | 10.9
C=C(C)[C@@H]1CC[C@]2(C(=O)OCc3nc(C)c(C)nc3C)CC[C@]3(C)[C@H](CC[C@@H]4[C@@]5(C)CC[C@H](OC(=O)[C@@H](N)Cc6ccccc6)C(C)(C)[C@@H]5CC[C@]43C)[C@@H]12 | > 40 | > 20 | > 40 | > 20 | > 40 | > 40
C=C(C)[C@@H]1CC[C@]2(C(=O)OCc3nc(C)c(C)nc3C)CC[C@]3(C)[C@H](CC[C@@H]4[C@@]5(C)CC[C@H](O)C(C)(C)[C@@H]5CC[C@]43C)[C@@H]12 | 5.7 | 7.41 | 8 | 6.87 | 3.56 | 18.2
C=C(C)[C@@H]1CC[C@]2(C(=O)OCc3nc(C)c(C)nc3C)CC[C@]3(C)[C@H](CC[C@@H]4[C@@]5(C)CC[C@H](OC(=O)[C@@H](N)C(C)C)C(C)(C)[C@@H]5CC[C@]43C)[C@@H]12 | 5.91 | > 20 | 8.63 | 7.14 | 6.9 | > 40
C=C(C)[C@@H]1CC[C@]2(C(=O)OCc3nc(C)c(C)nc3C)CC[C@]3(C)[C@H](CC[C@@H]4[C@@]5(C)CC[C@H](OC(=O)[C@H](N)CC(=O)O)C(C)(C)[C@@H]5CC[C@]43C)[C@@H]12 | > 20 | > 20 | > 20 | > 20 | > 20 | > 40
C=C(C)[C@@H]1CC[C@]2(C(=O)OCc3nc(C)c(C)nc3C)CC[C@]3(C)[C@H](CC[C@@H]4[C@@]5(C)CC[C@H](OC(=O)[C@H](C)N)C(C)(C)[C@@H]5CC[C@]43C)[C@@H]12 | > 20 | 7.74 | 6.62 | 6.16 | 6.33 | > 40
C=C(C)[C@@H]1CC[C@]2(C(=O)OCc3nc(C)c(C)nc3C)CC[C@]3(C)[C@H](CC[C@@H]4[C@@]5(C)CC[C@H](OC(=O)[C@@H]6CCCN6)C(C)(C)[C@@H]5CC[C@]43C)[C@@H]12 | 4.54 | 2.73 | 6.33 | 3.47 | 3.36 | 10.2
C=C(C)[C@@H]1CC[C@]2(C(=O)OCc3nc(C)c(C)nc3C)CC[C@]3(C)[C@H](CC[C@@H]4[C@@]5(C)CC[C@H](OC(=O)[C@@H](N)Cc6c[nH]c7ccccc67)C(C)(C)[C@@H]5CC[C@]43C)[C@@H]12 | > 40 | 7.41 | > 20 | > 20 | > 20 | > 40
C=C(C)[C@@H]1CC[C@]2(C(=O)OCc3nc(C)c(C)nc3C)CC[C@]3(C)[C@H](CC[C@@H]4[C@@]5(C)CC[C@H](OC(=O)CN(C)C(=O)[C@@H]6CCCN6)C(C)(C)[C@@H]5CC[C@]43C)[C@@H]12 | 3.75 | 5.98 | 3.02 | 1.83 | 3.91 | 11.3
C=C(C)[C@@H]1CC[C@]2(C(=O)OCc3nc(C)c(C)nc3C)CC[C@]3(C)[C@H](CC[C@@H]4[C@@]5(C)CC[C@H](OC(=O)CN(C)C(=O)CN)C(C)(C)[C@@H]5CC[C@]43C)[C@@H]12 | 4.94 | 3.31 | 2.62 | 3.43 | 2.96 | 8.08
C=C(C)[C@@H]1CC[C@]2(C(=O)OCc3nc(C)c(C)nc3C)CC[C@]3(C)[C@H](CC[C@@H]4[C@@]5(C)CC[C@H](OC(=O)CNC(=O)[C@@H]6CCCN6)C(C)(C)[C@@H]5CC[C@]43C)[C@@H]12 | 3.48 | 4.11 | 2.2 | 0.84 | 2.98 | 6.63
C=C(C)[C@@H]1CC[C@]2(C(=O)OCc3nc(C)c(C)nc3C)CC[C@]3(C)[C@H](CC[C@@H]4[C@@]5(C)CC[C@H](OC(=O)CN(C)C(=O)[C@H](C)N)C(C)(C)[C@@H]5CC[C@]43C)[C@@H]12 | 4.27 | 3.86 | 4.55 | 4.38 | 5.18 | 14.6
C=C(C)[C@@H]1CC[C@]2(C(=O)OCc3nc(C)c(C)nc3C)CC[C@]3(C)[C@H](CC[C@@H]4[C@@]5(C)CC[C@H](OC(=O)CN)C(C)(C)[C@@H]5CC[C@]43C)[C@@H]12 | 6.77 | 3.97 | 4.24 | 3.87 | 3.62 | 5.82
C=C(C)[C@@H]1CC[C@]2(C(=O)OCc3nc(C)c(C)nc3C)CC[C@]3(C)[C@H](CC[C@@H]4[C@@]5(C)CC[C@H](OC(=O)[C@@H](N)CC(C)C)C(C)(C)[C@@H]5CC[C@]43C)[C@@H]12 | > 40 | > 20 | > 20 | > 20 | > 20 | > 40
C=C(C)[C@@H]1CC[C@]2(C(=O)OCc3nc(C)c(C)nc3C)CC[C@]3(C)[C@H](CC[C@@H]4[C@@]5(C)CC[C@H](OC(=O)CNC)C(C)(C)[C@@H]5CC[C@]43C)[C@@H]12 | 4.5 | 1.1 | 3.96 | 3.97 | 3.05 | 9.08
C=C(C)[C@@H]1CC[C@]2(C(=O)OCc3nc(C)c(C)nc3C)CC[C@]3(C)[C@H](CC[C@@H]4[C@@]5(C)CC[C@H](OC(=O)[C@@H](N)[C@@H](C)O)C(C)(C)[C@@H]5CC[C@]43C)[C@@H]12 | 3.64 | 6.66 | 8.39 | 7.05 | 4.18 | > 40
C=C(C)[C@@H]1CC[C@]2(C(=O)OCc3nc(C)c(C)nc3C)CC[C@]3(C)[C@H](CC[C@@H]4[C@@]5(C)CC[C@H](OC(=O)CNC(=O)CNC)C(C)(C)[C@@H]5CC[C@]43C)[C@@H]12 | 5.27 | 3.37 | 7.38 | 2.07 | 3.02 | 20.6
C=C(C)[C@@H]1CC[C@]2(C(=O)OCc3nc(C)c(C)nc3C)CC[C@]3(C)[C@H](CC[C@@H]4[C@@]5(C)CC[C@H](OC(=O)CNC(=O)[C@H](C)N)C(C)(C)[C@@H]5CC[C@]43C)[C@@H]12 | 2.27 | 3.67 | 3.19 | 4.99 | 3.25 | 16.2
C=C(C)[C@@H]1CC[C@]2(C(=O)OCc3nc(C)c(C)nc3C)CC[C@]3(C)[C@H](CC[C@@H]4[C@@]5(C)CC[C@H](OC(=O)[C@@H](N)[C@@H](C)CC)C(C)(C)[C@@H]5CC[C@]43C)[C@@H]12 | 12.7 | 15.9 | > 20 | > 20 | 14.5 | > 40
